According to ChEMBL document CHEMBL5058577, “EUbOPEN Chemogenomics Library 2 (Multiplex)” (2022):

System: U2OS
Assay: Multiplex assay against U2OS
Format: toxicity, cell-based
Conditions: human
Outline: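 Values for tubulin, mitochondrial-mass and membrane-permeability phenotypes are per cents of cells with healthy nuclei. These cells were identified by CellPathfinder machine-learning gating of live cells that had been stained at seeding with Hoechst33342, BioTracker Green Microtubule Cytoskeleton Dye, MitoTracker Red and Annexin V Alexa Fluor 680 and imaged on a CQ1 microscope at 37°C and 5% CO2 after compound addition. The gating first set Hoechst high-intensity objects apart from normal cells, then split normal cells into healthy, pyknosed or fragmented nuclei, and pyknosed cells into mitotic or apoptotic.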

[1] = 12 h, 1 µM, compound concentration 1 uM, replicate 1
[2] = 12 h, 1 µM, compound concentration 1 uM, replicate 2
[3] = 12 h, 10 µM, compound concentration 10 uM, replicate 1
[4] = 12 h, 10 µM, compound concentration 10 uM, replicate 2
[5] = 24 h, 1 µM, compound concentration 1 uM, replicate 1
[6] = 24 h, 1 µM, compound concentration 1 uM, replicate 2
[7] = 24 h, 10 µM, compound concentration 10 uM, replicate 1
[8] = 24 h, 10 µM, compound concentration 10 uM, replicate 2
[9] = 48 h, 1 µM, compound concentration 1 uM, replicate 1
[10] = 48 h, 1 µM, compound concentration 1 uM, replicate 2
[11] = 48 h, 10 µM, compound concentration 10 uM, replicate 1
[12] = 48 h, 10 µM, compound concentration 10 uM, replicate 2

With `CC[C@@H](C)Nc1nc(C)nc2c(-c3ccc(OC)nc3C)c(C)nn12` [PEXACERFONT] the “Population Apoptotic (%)” value [1] was 73%, the “Population Fragmented Nuclei (%)” value [1] was 24% and the “Population Healthy Nuclei (%)” value [1] was 66%. The “Population Hoechst High Intensity Objects (%)” value [1] was 3%, the “Population Membrane Permeable-Phenotype (%)” value [1] was 2% and the “Population Mitochondria Different-Phenotype (%)” value [1] was 3%. For the same compound, the “Population Mitotic Cells (%)” value [1] was 26%, the “Population Normal (%)” value [1] was 96% and the “Population Pyknosed Nuclei (%)” value [1] was 9%. The “Population Tubulin-Different-Phenotype (%)” value [1] was 2%, the “Total Cell Count” value [1] was 258 and the “Population Apoptotic (%)” value [2] was 87%. The “Population Fragmented Nuclei (%)” value [2] was 17%, the “Population Healthy Nuclei (%)” value [2] was 76% and the “Population Hoechst High Intensity Objects (%)” value [2] was 0%. The “Population Membrane Permeable-Phenotype (%)” value [2] was 1%, the “Population Mitochondria Different-Phenotype (%)” value [2] was 0% and the “Population Mitotic Cells (%)” value [2] was 12%. The “Population Normal (%)” value [2] was 99%, the “Population Pyknosed Nuclei (%)” value [2] was 5% and the “Population Tubulin-Different-Phenotype (%)” value [2] was 0%. For the same compound, the “Total Cell Count” value [2] was 136, the “Population Apoptotic (%)” value [3] was 90% and the “Population Fragmented Nuclei (%)” value [3] was 26%. For the same compound, the “Population Healthy Nuclei (%)” value [3] was 64%, the “Population Hoechst High Intensity Objects (%)” value [3] was 1% and the “Population Membrane Permeable-Phenotype (%)” value [3] was 2%. For the same compound, the “Population Mitochondria Different-Phenotype (%)” value [3] was 1%, the “Population Mitotic Cells (%)” value [3] was 9% and the “Population Normal (%)” value [3] was 98%. For the same compound, the “Population Pyknosed Nuclei (%)” value [3] was 8%, the “Population Tubulin-Different-Phenotype (%)” value [3] was 1% and the “Total Cell Count” value [3] was 265. The “Population Fragmented Nuclei (%)” value [4] was 21%, the “Population Healthy Nuclei (%)” value [4] was 70% and the “Population Membrane Permeable-Phenotype (%)” value [4] was 12%. For the same compound, the “Population Mitochondria Different-Phenotype (%)” value [4] was 7%, the “Population Mitotic Cells (%)” value [4] was 10% and the “Population Pyknosed Nuclei (%)” value [4] was 7%. For the same compound, the “Population Tubulin-Different-Phenotype (%)” value [4] was 4%, the “Total Cell Count” value [4] was 128 and the “Population Apoptotic (%)” value [5] was 80%. For the same compound, the “Population Fragmented Nuclei (%)” value [5] was 21%, the “Population Healthy Nuclei (%)” value [5] was 69% and the “Population Hoechst High Intensity Objects (%)” value [5] was 2%. For the same compound, the “Population Membrane Permeable-Phenotype (%)” value [5] was 5%, the “Population Mitochondria Different-Phenotype (%)” value [5] was 2% and the “Population Mitotic Cells (%)” value [5] was 20%. The “Population Normal (%)” value [5] was 97%, the “Population Pyknosed Nuclei (%)” value [5] was 8% and the “Population Tubulin-Different-Phenotype (%)” value [5] was 2%. The “Total Cell Count” value [5] was 346, the “Population Apoptotic (%)” value [6] was 85% and the “Population Fragmented Nuclei (%)” value [6] was 16%. For the same compound, the “Population Healthy Nuclei (%)” value [6] was 75%, the “Population Membrane Permeable-Phenotype (%)” value [6] was 3% and the “Population Mitochondria Different-Phenotype (%)” value [6] was 6%. The “Population Mitotic Cells (%)” value [6] was 14%, the “Total Cell Count” value [6] was 172 and the “Population Apoptotic (%)” value [7] was 80%. For the same compound, the “Population Fragmented Nuclei (%)” value [7] was 21%, the “Population Healthy Nuclei (%)” value [7] was 71% and the “Population Hoechst High Intensity Objects (%)” value [7] was 2%. The “Population Membrane Permeable-Phenotype (%)” value [7] was 5%, the “Population Mitochondria Different-Phenotype (%)” value [7] was 3% and the “Population Mitotic Cells (%)” value [7] was 19%. For the same compound, the “Population Normal (%)” value [7] was 97%, the “Population Pyknosed Nuclei (%)” value [7] was 7% and the “Population Tubulin-Different-Phenotype (%)” value [7] was 4%. For the same compound, the “Total Cell Count” value [7] was 307, the “Population Apoptotic (%)” value [8] was 92% and the “Population Fragmented Nuclei (%)” value [8] was 14%. For the same compound, the “Population Healthy Nuclei (%)” value [8] was 77%, the “Population Hoechst High Intensity Objects (%)” value [8] was 0% and the “Population Membrane Permeable-Phenotype (%)” value [8] was 7%. For the same compound, the “Population Mitotic Cells (%)” value [8] was 7%, the “Population Normal (%)” value [8] was 99% and the “Population Pyknosed Nuclei (%)” value [8] was 8%. For the same compound, the “Population Tubulin-Different-Phenotype (%)” value [8] was 3%, the “Total Cell Count” value [8] was 159 and the “Population Apoptotic (%)” value [9] was 88%. For the same compound, the “Population Fragmented Nuclei (%)” value [9] was 16%, the “Population Healthy Nuclei (%)” value [9] was 75% and the “Population Hoechst High Intensity Objects (%)” value [9] was 1%. The “Population Membrane Permeable-Phenotype (%)” value [9] was 3%, the “Population Mitochondria Different-Phenotype (%)” value [9] was 1% and the “Population Mitotic Cells (%)” value [9] was 11%. The “Population Normal (%)” value [9] was 98%, the “Population Pyknosed Nuclei (%)” value [9] was 7% and the “Population Tubulin-Different-Phenotype (%)” value [9] was 1%. The “Total Cell Count” value [9] was 476, the “Population Apoptotic (%)” value [10] was 91% and the “Population Healthy Nuclei (%)” value [10] was 73%. For the same compound, the “Population Hoechst High Intensity Objects (%)” value [10] was 2%, the “Population Membrane Permeable-Phenotype (%)” value [10] was 5% and the “Population Mitochondria Different-Phenotype (%)” value [10] was 4%. The “Population Mitotic Cells (%)” value [10] was 8%, the “Population Normal (%)” value [10] was 97% and the “Population Pyknosed Nuclei (%)” value [10] was 9%. For the same compound, the “Population Tubulin-Different-Phenotype (%)” value [10] was 4%, the “Total Cell Count” value [10] was 261 and the “Population Apoptotic (%)” value [11] was 94%. The “Population Fragmented Nuclei (%)” value [11] was 17%, the “Population Healthy Nuclei (%)” value [11] was 74% and the “Population Hoechst High Intensity Objects (%)” value [11] was 1%. For the same compound, the “Population Membrane Permeable-Phenotype (%)” value [11] was 4%, the “Population Mitochondria Different-Phenotype (%)” value [11] was 1% and the “Population Mitotic Cells (%)” value [11] was 5%. The “Population Normal (%)” value [11] was 98%, the “Population Pyknosed Nuclei (%)” value [11] was 8% and the “Population Tubulin-Different-Phenotype (%)” value [11] was 1%. For the same compound, the “Total Cell Count” value [11] was 478, the “Population Apoptotic (%)” value [12] was 100% and the “Population Fragmented Nuclei (%)” value [12] was 13%. For the same compound, the “Population Healthy Nuclei (%)” value [12] was 77%, the “Population Membrane Permeable-Phenotype (%)” value [12] was 6% and the “Population Mitochondria Different-Phenotype (%)” value [12] was 3%. For the same compound, the “Population Mitotic Cells (%)” value [12] was 0%, the “Population Tubulin-Different-Phenotype (%)” value [12] was 2% and the “Total Cell Count” value [12] was 242.
